Tests used:
Format in all cases: functional
Rattus norvegicus [1] = test: Antihyperglycemic activity in streptozotocin-induced diabetic Wistar rat assessed as variation in glycemia at 10 mg/kg administered via intragastric route 7 days after streptozotocin challenge measured after 3 hrs of compound administration by glucose oxidase method relative to control
Summary of the method: (§1)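 Diabetes induced by single ip streptozotocin 50 mg/kg in 0.1 M citrate buffer pH 4.5; rats with glucose above 250 mg/dL after 7 days included. Rats 180–220 g, 6 per group. Test agent suspended in 0.05% Tween 80 in saline, given intragastrically; vehicle controls. Tail-vein blood sampled at 0 h and after dosing; glucometer reading; % change calculated from 0 h value.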

Rattus norvegicus [2] = test: Antihyperglycemic activity in streptozotocin-induced diabetic Wistar rat assessed as variation in glycemia at 10 mg/kg administered via intragastric route 7 days after streptozotocin challenge measured after 7 hrs of compound administration by glucose oxidase method relative to control; summary of the method: as §1
Rattus norvegicus [3] = test: Hypoglycemic activity in normal Wistar rat assessed as variation in glycemia at 10 mg/kg administered via intragastric route after 3 hrs by glucose oxidase method relative to control
Summary of the method: (§2)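 Normoglycemic rats (180–220 g), 6 per group, standard pellet diet and water ad libitum. Test agent was suspended in 0.05% Tween 80 in saline and given by gavage. Controls got vehicle at 0.5 mL/100 g. Tail-incision blood was sampled at 0 h and after dosing and read by glucometer. Glycemia change was expressed as % of the 0 h value; ANOVA with Dunnett's test versus vehicle.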

Rattus norvegicus [4] = test: Hypoglycemic activity in normal Wistar rat assessed as variation in glycemia at 10 mg/kg administered via intragastric route after 7 hrs by glucose oxidase method relative to control; summary of the method: as §2
Rattus norvegicus [5] = test: Hypoglycemic activity in normal Wistar rat assessed as variation in glycemia at 10 mg/kg administered via intragastric route after 1.5 hrs by glucose oxidase method relative to control; summary of the method: as §2
Rattus norvegicus [6] = test: Hypoglycemic activity in normal Wistar rat assessed as variation in glycemia at 10 mg/kg administered via intragastric route after 9 hrs by glucose oxidase method relative to control; summary of the method: as §2
Rattus norvegicus [7] = test: Hypoglycemic activity in normal Wistar rat assessed as variation in glycemia at 10 mg/kg administered via intragastric route after 5 hrs by glucose oxidase method relative to control; summary of the method: as §2
Rattus norvegicus [8] = test: Antihyperglycemic activity in streptozotocin-induced diabetic Wistar rat assessed as variation in glycemia at 10 mg/kg administered via intragastric route 7 days after streptozotocin challenge measured after 9 hrs of compound administration by glucose oxidase method relative to control; summary of the method: as §1
Rattus norvegicus [9] = test: Antihyperglycemic activity in streptozotocin-induced diabetic Wistar rat assessed as variation in glycemia at 10 mg/kg administered via intragastric route 7 days after streptozotocin challenge measured after 5 hrs of compound administration by glucose oxidase method relative to control; summary of the method: as §1
Rattus norvegicus [10] = test: Antihyperglycemic activity in streptozotocin-induced diabetic Wistar rat assessed as variation in glycemia at 10 mg/kg administered via intragastric route 7 days after streptozotocin challenge measured after 1.5 hrs of compound administration by glucose oxidase method relative to control; summary of the method: as §1

Row | SMILES | Activity (Rattus norvegicus [1]) | Activity (Rattus norvegicus [2]) | Activity (Rattus norvegicus [3]) | Activity (Rattus norvegicus [4]) | Activity (Rattus norvegicus [5]) | Activity (Rattus norvegicus [6]) | Activity (Rattus norvegicus [7]) | Activity (Rattus norvegicus [8]) | Activity (Rattus norvegicus [9]) | Activity (Rattus norvegicus [10])
1 | COc1ccc(Cl)cc1C(=O)NCCc1ccc(S(=O)(=O)NC(=O)NC2CCCCC2)cc1 [GLYBURIDE] | -35.5% | -35.2% | -30.1% | -41.8% | -8.4% | -37.1% | -47.6% | -36.7% | -35.9% | -13.7%
2 | CC(=O)OC[C@H]1O[C@@H](Oc2cc(O)cc3oc(=O)cc(-c4ccc(O)c(O)c4)c23)[C@H](O)[C@@H](O)[C@H]1O | -20.7% | -34.7% | -29.9% | -25% | -9.2% | -30.6% | -28.6% | -37.2% | -29.5% | -5%
3 | CC(=O)OC[C@H]1O[C@@H](Oc2cc(O)cc3oc(=O)cc(-c4ccc(O)cc4)c23)[C@H](O)[C@@H](O)[C@H]1O | -24.9% | -25.2% | -17.8% | -27.2% | -10.3% | -24% | -20.9% | -27.1% | -22.7% | -11%

Reference: ChEMBL document CHEMBL1152317, “Hypoglycemic activity of extracts and compounds from the leaves of Hintonia standleyana and H. latiflora: potential alternatives to the use of the stem bark of these species” (2009)
